Here are results for 9 molecules from ChEMBL document CHEMBL3272173, “Synthesis and biological activity of peptide antagonists of luliberin (luteinizing hormone-releasing hormone)” (J Med Chem, 1979).

Peptide text beside a SMILES is read from it. * marks the point of attachment. Cbz = O=C(OCc1ccccc1)*; Boc = CC(C)(C)OC(=O)*; Bn = c1ccc(C*)cc1

Test [1] deals with T1, Gonadotropin-releasing hormone receptor (Rattus norvegicus) (UniProt P30969).
T1 sequence (whole entry): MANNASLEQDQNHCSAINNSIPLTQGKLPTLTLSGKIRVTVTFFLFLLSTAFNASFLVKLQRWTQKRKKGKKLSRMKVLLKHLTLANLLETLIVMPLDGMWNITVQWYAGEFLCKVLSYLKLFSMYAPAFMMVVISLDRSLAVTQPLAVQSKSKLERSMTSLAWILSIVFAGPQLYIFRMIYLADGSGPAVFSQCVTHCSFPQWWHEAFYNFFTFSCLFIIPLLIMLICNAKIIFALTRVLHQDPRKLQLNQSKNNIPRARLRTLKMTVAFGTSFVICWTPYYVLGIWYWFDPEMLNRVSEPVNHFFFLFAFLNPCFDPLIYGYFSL
The experiment in a line: In vitro antagonist activity at GNRHR in CD rat anterior pituitary gland assessed as inhibition of LH-RH-stimulated LH release at compound to LH-RH molar ratio of 20 after 4 hrs by radioimmunoassay. As to conditions: concentration not given here. In short, it runs like this: (§1)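 Anterior pituitaries from diestrus CD rats (200-250 g) were dissociated enzymatically (collagenase, hyaluronidase, then Viokase). Cells were cultured 4 days at 1.67 × 10^5 cells/mL in DME with 10% horse serum and 2.5% fetal calf serum, then washed serum-free. Duplicate cultures received LH-RH (2-5 × 10^-10 M) with a single analogue concentration in serum-free DME for 4 h at 37 °C. LH in the medium was measured by RIA and reported as % inhibition of LH-RH-stimulated release.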

The subject of test [2] is Rattus norvegicus. The experiment in a line: Antiovulatory activity in CD rat assessed as blockade of ovulation at 1 mg, sc administered as six doses at 1200, 1230, 1300, 1350, 1400 and 1450 hrs during proestrus stage measured during estrus stage by dissecting microscopic analysis. Type of test: functional. The method in brief: (§2)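 Cycling Charles River CD rats were given six subcutaneous injections of analogue in 0.1 mL propylene glycol on the afternoon of proestrus, and controls received vehicle alone. Rats were killed the next morning (estrus). Ovulating animals were scored and ova in the oviducts were counted under a dissecting microscope.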

The target in test [3] is T1, Gonadotropin-releasing hormone receptor (Rattus norvegicus). The experiment in a line: In vitro antagonist activity at GNRHR in CD rat anterior pituitary gland assessed as ratio of molar concentration of compound to LH-RH for inhibition of LH-RH-stimulated LH release after 4 hrs by radioimmunoassay. The method in brief: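 Monolayers were cultured 4 days from dissociated anterior pituitary cells of diestrus CD rats. They were exposed in duplicate to LH-RH (2-5 × 10^-10 M) plus multiple analogue concentrations in serum-free DME for 4 h at 37 °C. LH in the medium was measured by radioimmunoassay. The ED50 molar ratio is the analogue:LH-RH molar ratio giving 50% inhibition of LH-RH-stimulated LH release.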

Test [4] concerns Rattus norvegicus. The experiment in a line: Antiovulatory activity in sc dosed CD rat assessed as blockade of ovulation administered as six doses at 1200, 1230, 1300, 1350, 1400 and 1450 hrs during proestrus stage measured during estrus stage by dissecting microscopic analysis. In kind it is functional. In short, it runs like this: as §2
Test [5] addresses T1, Gonadotropin-releasing hormone receptor (Rattus norvegicus). The experiment in a line: In vitro antagonist activity at GNRHR in CD rat anterior pituitary gland assessed as inhibition of LH-RH-stimulated LH release at compound to LH-RH molar ratio of 2800 after 4 hrs by radioimmunoassay. As to conditions: concentration not given here. In short, it runs like this: as §1
Test [6] shares this target. The experiment in a line: In vitro antagonist activity at GNRHR in CD rat anterior pituitary gland assessed as inhibition of LH-RH-stimulated LH release at compound to LH-RH molar ratio of 200 after 4 hrs by radioimmunoassay. To be noted: concentration not given here. In short, it runs like this:
as §1

As to `CC(C)C[C@H](NC(=O)[C@@H](CC(C)C)NC(=O)[C@H](Cc1ccc(O)cc1)NC(=O)[C@H](CO)NC(=O)[C@H](Cc1c[nH]c2ccccc12)NC(=O)[C@H](Cc1ccc(OCc2ccccc2)cc1)NC(=O)OCc1ccccc1)C(=O)N[C@@H](CCCNC(=N)N)C(=O)N1CCC[C@H]1C(=O)NCC(N)=O.Cl`, the inhibition in test [1] was 57%. In addition, in the test with Rattus norvegicus [2], the “inhibition (INH)” value was found to be 0%. Also, the ED50 is 7 molar ratio in test [3] and above 1 mg in the test on Rattus norvegicus [4].
The like results for `CCNC(=O)[C@@H]1CCCN1C(=O)[C@H](CCCNC(=N)N)NC(=O)[C@H](CC(C)C)NC(=O)[C@@H](Cc1ccccc1)NC(=O)[C@H](Cc1ccc(O)cc1)NC(=O)[C@H](CO)NC(=O)[C@H](Cc1c[nH]c2ccccc12)NC(=O)[C@H](CC(C)C)NC(=O)OCc1ccccc1.Cl` were, in that order, 100%, 0%, 3 molar ratio and above 1 mg.
For `CC(=O)O.CCNC(=O)[C@@H]1CCCN1C(=O)[C@H](CCCNC(=N)N)NC(=O)[C@H](CC(C)C)NC(=O)[C@@H](Cc1ccc(OC)cc1)NC(=O)[C@H](Cc1ccc(O)cc1)NC(=O)[C@H](CO)NC(=O)[C@H](Cc1c[nH]c2ccccc12)NC(=O)[C@H](COCc1ccccc1)NC(=O)OCc1ccccc1`, the inhibition in test [1] stood at 100%. Moreover, the “inhibition (INH)” value with Rattus norvegicus [2] was 100%. Further, the ED50 in the test with Rattus norvegicus [4] is reported as 0.1 mg.
As for `CC(C)C[C@H](NC(=O)CNC(=O)[C@H](Cc1ccc(O)cc1)NC(=O)[C@H](CO)NC(=O)[C@H](Cc1c[nH]c2ccccc12)NC(=O)[C@@H](Cc1ccccc1)NC(=O)OCc1ccccc1)C(=O)N[C@@H](CCCNC(=N)N)C(=O)N1CCC[C@H]1C(=O)NCC(N)=O.Cl`, the “inhibition (INH)” value in the test with Rattus norvegicus [2] worked out at 0%. In addition, the inhibition in test [5] worked out at 76%. For the same molecule, the ED50 with Rattus norvegicus [4] was above 1 mg.
As to `CCNC(=O)[C@@H]1CCCN1C(=O)[C@H](CCCNC(=N)N)NC(=O)[C@H](CC(C)C)NC(=O)CNC(=O)[C@H](Cc1ccc(O)cc1)NC(=O)[C@H](CO)NC(=O)[C@H](Cc1c[nH]c2ccccc12)NC(=O)[C@@H](CC(C)C)NC(=O)OCc1ccccc1`, in test [5], the inhibition turned out to be 51%.
With `CCNC(=O)[C@@H]1CCCN1C(=O)[C@H](CCCNC(=N)N)NC(=O)[C@H](CC(C)C)NC(=O)CNC(=O)[C@H](Cc1ccc(O)cc1)NC(=O)[C@H](CO)NC(=O)[C@H](Cc1c[nH]c2ccccc12)NC(=O)[C@H](COCc1ccccc1)NC(=O)OC(C)(C)C` (Boc-S(Bn)WSYGLRP-NHEt), the inhibition in test [5] was 40%.
On to `CC(C)C[C@H](NC(=O)[C@@H](Cc1c[nH]c2ccccc12)NC(=O)[C@H](Cc1ccc(O)cc1)NC(=O)[C@H](CO)NC(=O)[C@H](Cc1c[nH]c2ccccc12)NC(=O)[C@H](CCC(N)=O)NC(=O)OCc1ccccc1)C(=O)N[C@@H](CCCNC(=N)N)C(=O)N1CCC[C@H]1C(=O)NCC(N)=O.Cl`, for which the “inhibition (INH)” value with Rattus norvegicus [2] was determined as 0%. Moreover, the inhibition in test [6] came to 87%. The ED50 is 8 molar ratio in test [3] and above 1 mg with Rattus norvegicus [4].
`CC(=O)O.CC(C)C[C@H](NC(=O)[C@@H](Cc1ccccc1)NC(=O)[C@H](Cc1ccc(O)cc1)NC(=O)[C@H](CO)NC(=O)[C@H](Cc1c[nH]c2ccccc12)NC(=O)[C@H](COCc1ccccc1)NC(=O)OCc1ccccc1)C(=O)N[C@@H](CCCNC(=N)N)C(=O)N1CCC[C@H]1C(=O)N(C)C`: in test [1], the inhibition came out at 100%. Besides, the “inhibition (INH)” value in the test with Rattus norvegicus [2] turned out to be 40%. For the same molecule, the ED50 in test [3] is 5.9 molar ratio; in the test on Rattus norvegicus [4] it was above 3 mg.
For the molecule `CC(C)C[C@H](NC(=O)CNC(=O)[C@H](Cc1ccc(O)cc1)NC(=O)[C@H](CO)NC(=O)[C@H](Cc1c[nH]c2ccccc12)NC(=O)[C@H](Cc1ccc(OCc2ccccc2)cc1)NC(=O)OCc1ccccc1)C(=O)N[C@@H](CCCNC(=N)N)C(=O)N1CCC[C@H]1C(=O)NCC(N)=O.Cl` (Cbz-Y(Bn)WSYGLRPG-NH2), in the test with Rattus norvegicus [2], the “inhibition (INH)” value was 20%. The inhibition in test [5] is 74%. The ED50 in the test on Rattus norvegicus [4] was above 1 mg.
